Legend:
[1] = Cytotoxicity against African green monkey Vero 76 cells assessed as cell viability after 48 to 96 hrs by crystal violet staining; format: cell-based; conditions: chlorocebus sabaeus
[2] = Cytotoxicity against human MT4 cells; format: cell-based
[3] = Cytotoxicity against BHK cells assessed as cell viability after 48 to 96 hrs by MTT assay; format: cell-based, Mesocricetus auratus; conditions: hamster
[4] = Cytotoxicity against bovine MDBK cells assessed as cell viability after 48 to 96 hrs by MTT assay; format: cell-based, Bos taurus; conditions: cattle
[5] = Antiviral activity against Bovine viral diarrhea virus 1-NADL ATCC VR-534 infected in MDBK cells assessed as protection against virus-induced cytopathogenicity after 3 to 4 days by MTT assay; format: functional, cell-based; conditions: Bovine viral diarrhea virus isolates and strains, ATCC VR-534, MDBK
Procedure, shortened: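 Cells seeded in 96-well plates (BHK 5x10^4, MDBK 3x10^4 cells/well), grown overnight to confluence, infected at m.o.i. 0.01 (BHK for Reo-1, MDBK for BVDV); serial compound dilutions in maintenance medium with 0.5% inactivated FBS added after 1 h; viability by MTT after 3–4 days at 37°C; EC50 for 50% protection by linear regression.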

Yellow fever virus = experiment: Antiviral activity against Yellow fever virus 17D infected in BHK cells assessed as protection against virus-induced cytopathogenicity after 3 to 4 days by MTT assay; format: functional, cell-based

Structure (SMILES)	CC50 [1] [µM]	CC50 [2] [µM]	CC50 [3] [µM]	CC50 [4] [µM]	also measured
Nc1nc2c(ncn2COCCO)c(=O)[nH]1 [ACYCLOVIR]	13	–	–	–	–
FC(F)(F)c1cccc(NC(=S)Nc2ccc(Cl)c(Cl)c2)c1	16	9	9.5	10	–
COc1c(C)c2c(c(O)c1C/C=C(\C)CCC(=O)O)C(=O)OC2 [MYCOPHENOLIC ACID]	> 100	–	–	–	–
O=c1cnn([C@@H]2O[C@H](CO)[C@@H](O)[C@H]2O)c(=O)[nH]1 [6-AZAURIDINE]	12	–	–	–	–
C[C@@]1(O)[C@H](O)[C@@H](CO)O[C@H]1n1cnc2c(=O)[nH]c(N)nc21 [2'-B-METHYL-GUANOSINE]	–	–	> 100	> 10	EC50 [5]: 1.1 µM; EC50 (Yellow fever virus): 1.9 µM
O=C1Nc2ccc(Cl)cc2[C@@](C#CC2CC2)(C(F)(F)F)O1 [EFAVIRENZ]	–	40	–	–	–

From ChEMBL document CHEMBL3616436, “Synthesis, cytotoxicity and antimicrobial activity of thiourea derivatives incorporating 3-(trifluoromethyl)phenyl moiety” (Eur J Med Chem, 2015)
